Screening data from PubChem BioAssay.
MrgX1 antag: antagonists of human MrgX1 receptor. 310,000 tested, 1.3% active. Q96LB2. B-score at 10 µM. MRGX1-HEK293 calcium flux, Fluo-4, BAM8-22 antagonism; stronger effect = lower value;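 active = calcium-response B-score plate-corrected more than 3 library SD below zero, starting fluorescence within 5 deviations, no agonist response on first addition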;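 also: peak minus trough fluorescence over baseline after final BAM8-22 challenge near maximal dose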
Target sequence (Q96LB2 whole entry, looked up): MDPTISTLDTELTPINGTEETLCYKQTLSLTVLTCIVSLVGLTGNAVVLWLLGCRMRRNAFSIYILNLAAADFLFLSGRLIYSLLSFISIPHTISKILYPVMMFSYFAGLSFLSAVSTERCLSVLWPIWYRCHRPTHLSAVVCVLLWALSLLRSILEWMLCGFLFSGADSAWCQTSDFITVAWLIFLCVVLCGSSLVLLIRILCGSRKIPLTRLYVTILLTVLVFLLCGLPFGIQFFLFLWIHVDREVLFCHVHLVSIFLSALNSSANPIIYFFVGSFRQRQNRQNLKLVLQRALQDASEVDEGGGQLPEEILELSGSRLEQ
MrgX1 agonist: activates human MrgX1 receptor signaling. Q96LB2. MrgX1-HEK293 cells, Fluo-4 calcium fluorescence, agonist mode; stronger effect = higher value. B-score at 10 µM. 310,000 tested, 0.44% active. AID 588627;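 active = calcium response B-score plate-corrected fluorescence ratio at least 3 library SD, with starting fluorescence B-score inside 5 SD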
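Test system: HEK293 cells stably expressing human MrgX1 receptor; Input: fifteen thousand cells per well; Dosing: compound delivered in addition one of three; Schedule: overnight seeding, then 1 h dark dye loading; Technique: Fluo-4 NW calcium fluorescence; Measure: B-scored fluorescence response ratio; Controls: positive and negative controls per plate.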
RGS4 block: human RGS4 inhibition. 310,000 tested, 0.45% active. AID 463165. HEK293 M3R/RGS4 inducible, Fluo-4 calcium flux; stronger effect = higher value; triggered by carbachol at its EC20. B-score at 10 µM;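 active = B-score, a plate-corrected calcium signal, over three deviations above library mean, with baseline fluorescence within five deviations of library mean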;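 also: RGS4 expression induced by doxycycline in cells with stable M3 receptor; B-score is computed from the integrated fluorescence ratio over baseline after carbachol; higher B-score means a larger calcium signal and so more RGS4 inhibition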
Target sequence (P49798 whole entry, looked up): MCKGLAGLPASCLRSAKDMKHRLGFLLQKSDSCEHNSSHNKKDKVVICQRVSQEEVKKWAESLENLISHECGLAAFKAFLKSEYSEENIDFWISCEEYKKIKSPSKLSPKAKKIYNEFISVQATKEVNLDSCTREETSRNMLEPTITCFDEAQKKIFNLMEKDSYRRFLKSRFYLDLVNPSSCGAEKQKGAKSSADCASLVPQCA
MrgX1 PAM: human MrgX1 positive allosteric modulation, primary screen. MrgX1-HEK293, Fluo-4 calcium flux, FDSS; stronger effect = higher value. Q96LB2. B-score at 10 µM. 310,000 tested, 0.63% active;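 active = plate-corrected calcium response at least 3 library SD above typical, normal starting fluorescence, not activating the receptor alone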;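 also: compound read alongside a low EC10 to EC30 dose of BAM8-22 agonist; peak minus trough fluorescence over baseline measured at the second addition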
RGS4 pot: potentiators or activators of RGS4 | HEK293 M3R/inducible RGS4, carbachol calcium flux Fluo4; stronger effect = lower value | B-score at 10 µM | 310,000 tested, 0.92% active;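 active = B-score of the integrated calcium signal more than 4 SD below the library mean, with starting fluorescence not abnormally high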;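 also: negative B-score means reduced calcium response which marks RGS4 activation or potentiation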
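Material: M3R-expressing HEK293 line, RGS4 induced by doxycycline | Schedule: Overnight RGS4 induction, 30 min dye load 37 °C, 20 min compound RT | Measured by: Fluo4 fluorescence kinetic imaging of calcium | Read-out: Integrated calcium ratio converted to B score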
MrgX1 ag reconf: human MrgX1 agonism, re-confirmation screen. shares compounds with MrgX1 agonist. MrgX1-HEK293, Fluo-4 calcium fluorescence, FDSS. activation, % at 10 µM. 600 tested, 78% active. AID 602412;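 active = calcium signal rise, corrected for plate position, at least 3 library SD high, with starting brightness within 5 such deviations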
HEK293 Ca flux: activity in parental HEK293 cells lacking MrgX1; shares compounds with MrgX1 antag; 4,000 tested, 2% active; Fluo-4 calcium fluorescence, FDSS; AID 624111; fluorescence ratio F(max-min)/F0 at 10 µM;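 active = duplicate-averaged calcium fluorescence ratio at least three times the standard deviation of buffer wells, a nonspecific response in parental cells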
HEK293 Ca counter: activity in parental HEK293 cells without MrgX1; shares compounds with MrgX1 antag; parental HEK293 calcium flux, Fluo-4 fluorescence ratio; stronger effect = higher value; fluorescence ratio F(max-min)/F0 at 10 µM; 4,000 tested, 0.4% active; AID 624114;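 active = calcium fluorescence ratio, averaged over duplicates, at least 3 SD of the buffer-well ratio, meaning a nonspecific response in receptor-free cells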;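 also: untransfected parental HEK293 lacking MrgX1 used as counterscreen for MrgX1 allosteric activators; fluorescence change taken during the second addition on a kinetic imager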
HEK293 Ca cntr2: counter-screen for MrgX1 activators: effect in parental HEK293 cells; shares compounds with MrgX1 antag; Fluo-4 calcium fluorescence (FDSS); stronger effect = higher value; fluorescence ratio F(max-min)/F0 at 10 µM; 4,000 tested, 8.7% active; AID 624115;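 active = calcium fluorescence ratio at least three times the spread of buffer wells, meaning a non-specific response in parental cells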
* = called active by the depositor; i = inactive; · = not tested or not shown. Compounds with a hit are over-represented: about 3.5% of the library has one in this group of screens.

SMILES | MrgX1 antag | MrgX1 agonist | RGS4 block | MrgX1 PAM | RGS4 pot | MrgX1 ag reconf | HEK293 Ca flux | HEK293 Ca counter | HEK293 Ca cntr2
Cc1ccc(-c2nnc(-n3ncc(C#N)c3N)c3ccccc23)cc1C | i | i | i | i | i | · | · | · | ·
CC(NC(=O)c1ccc2nc[nH]c2c1)c1ccccc1 (stereo not drawn) | i | i | i | i | i | · | · | · | ·
CC(=O)N1CCN(c2ccc(C(N)=O)cc2[N+](=O)[O-])CC1 | i | i | i | i | i | · | · | · | ·
CCC(=O)N1CCN(c2ccnc3cc(Cl)ccc23)CC1 | i | i | i | i | i | · | · | · | ·
N#CC1=C(N)Oc2cc(N)ccc2C1c1ccccc1Cl (stereo not drawn) | i | 28.8* | i | i | i | i | i | i | i
COc1cc(/C=C2\SC(=S)N(NS(=O)(=O)c3ccccc3)C2=O)ccc1O | i | 87.1* | i | i | i | 375.0%* | i | i | 99.1*
O=C(CCc1ccccc1)NNC(=S)NC(=O)c1ccc(Cl)cc1 | i | 141* | i | i | i | 695.6%* | i | i | 126*
Cc1ccc(C(=O)NNC(=S)NC(=O)c2ccc(Cl)cc2)cc1 | i | 132* | i | i | i | 746.6%* | i | i | 138*
Nc1c(C(=O)c2ccc(Cl)cc2)sc2nsc(SCCN3CCOCC3)c12 | i | 39.3* | i | i | i | i | 0.478* | i | 104*
O=S(=O)(c1ccccc1)N1N=C(c2ccc(O)cc2)CC1c1ccco1 (stereo not drawn) | i | i | i | i | i | · | · | · | ·
O=C(Nc1nnc(C2=COCCO2)o1)C1CCCCC1 | i | i | i | i | i | · | · | · | ·
Cc1cc(NCc2ccccc2)nc2ccccc12 | i | 82.8* | i | i | i | 292.5%* | i | i | i
c1ccc(-c2[nH]ncc2CN2CCc3ccccc3C2)cc1 | i | i | i | i | i | · | · | · | ·
Cc1ccc(-c2cc3ccccc3nc2N)cc1 | i | 43.5* | i | i | i | 219.6%* | i | i | i
Cc1ccc(NC(=O)CCl)cc1S(=O)(=O)N1CCCCCC1 | i | 29.3* | i | i | i | 169.2%* | i | i | i
O=C(NCCNC(=O)c1ccc(Cl)cc1Cl)c1cnccn1 | i | i | i | i | i | · | · | · | ·
CN(Cc1cc2ccccc2[nH]c1=O)C(=O)COc1ccccc1 | i | i | i | i | i | · | · | · | ·
O=C(Nc1ccc2c(c1)OCO2)c1cnn2c(C(F)(F)F)cc(-c3ccco3)nc12 | i | i | · | i | · | · | · | · | ·
O=C(Cc1c(O)c2ccccc2[nH]c1=O)NC1CCCCCC1 | i | i | i | i | i | · | · | · | ·
Cc1ccc(OCC(=O)NNC(=S)NC(=O)C(C)(C)C)c(Br)c1 | i | 65.6* | i | i | i | 507.6%* | i | i | 97.3*
O=C(O)c1ccc(-c2ccc(/C=c3/sc4nc5ccccc5n4c3=O)o2)cc1Cl | i | 80.7* | i | i | i | 465.1%* | 0.128* | i | 104*
Cc1ccc(NC(=O)NCC2CC2(Cl)Cl)cc1 (stereo not drawn) | i | i | i | i | i | · | · | · | ·
Cn1c2c(c(=O)n(C)c1=O)[C@@]1(C(=O)Nc3ccccc31)C(C#N)=C(N)O2 | i | 40.9* | i | i | i | 173.4%* | i | i | i
Cc1ccc(S(=O)(=O)N2CCC(=O)N(C(COCc3cccc(C)c3)Cc3ccccc3)CC2)cc1 (stereo not drawn) | i | i | i | i | i | · | · | · | ·
Cc1nn(C)c(C)c1CN(Cc1nc(-c2ccc(F)cc2F)oc1C)C1CC1 | i | 55.9* | i | i | i | 254.4%* | i | i | 49.3*
SMILES | MrgX1 antag | MrgX1 agonist | RGS4 block | MrgX1 PAM | RGS4 pot | MrgX1 ag reconf | HEK293 Ca flux | HEK293 Ca counter | HEK293 Ca cntr2
O=c1oc(-c2ccccc2Cl)nc2ccsc12 | i | 50.9* | i | i | i | 210.3%* | i | i | 59.7*
Cc1cc(C)nc(SCC(=O)c2ccc(O)c(O)c2)n1 | i | i | i | i | i | · | · | · | ·
O=C(CCCN1C(=O)/C(=C/c2ccc3c(c2)OCO3)SC1=S)Nc1ccc(C(=O)O)cc1 | i | i | i | i | i | · | · | · | ·
Cc1ccc(C)c(N/C(N)=N/c2nc(C)cc(C)n2)c1 | i | 58.5* | i | i | i | 385.0%* | i | i | 85.3*
N=C(N)CCCOc1ccccc1-c1ccccc1 | i | 27.9* | i | i | i | 80.8%* | i | i | i
O=C(Oc1ccccc1)N1CCCC1 | i | i | i | i | i | · | · | · | ·
O=C(C[n+]1cccc(Br)c1)c1cccs1 | i | i | i | i | i | · | · | · | ·
COC(=O)C1=C(C)OC(N)=C(C#N)C1c1cc(OC)c(OCC(N)=O)cc1Cl (stereo not drawn) | i | 42.7* | i | i | i | 230.3%* | i | i | 56.5*
NCCC(=O)N1c2ccccc2Sc2ccc(Cl)cc21 | i | 78.5* | i | i | i | 243.6%* | i | i | i
COc1ccc(C2=NN(C(=O)CCC(=O)O)C(c3ccc(OC)cc3)C2)cc1 (stereo not drawn) | i | i | i | i | i | · | · | · | ·
CN(Cc1ccc(C#CCCO)cc1)CC1CCCN(CCc2ccc(Cl)cc2)C1 (stereo not drawn) | i | i | i | i | i | · | · | · | ·
CN1CCc2c(sc3c2C(=O)NC(c2cccs2)N3)C1 (stereo not drawn) | i | 40.2* | i | i | i | i | i | i | i
Cc1ccc(-c2csc(N=C(N)N)n2)c(C)c1 | i | 76.2* | i | i | i | 104.5%* | i | i | i
COc1ccc(-n2c3c(c(=O)[nH]c2=O)C(C(F)(F)F)(C(F)(F)F)N=C(CC(C)C)N3)cc1 | i | i | i | i | i | · | · | · | ·
O=C(COc1ccc(S(=O)(=O)Nc2ccccc2)cc1)NCc1ccccn1 | i | i | i | i | i | · | · | · | ·
CCN(CC(=O)Nc1ccc(NC(C)=O)cc1)C(=O)c1cccc(Oc2ccccc2)c1 | i | i | i | i | i | · | · | · | ·
